# STK33 kinase inh – human STK33 kinase inhibition; Q9BYT3; purified STK33, MBP phosphorylation, ADP-Glo luminescence; inhibition, % at 10 µM; hit rate 0.073% among 320,000; AID 2661;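 active = inhibition at or above 25%, using the most active replicate where run in duplicate; inactive = inhibition below 25%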
# Target sequence (Q9BYT3 whole entry, looked up): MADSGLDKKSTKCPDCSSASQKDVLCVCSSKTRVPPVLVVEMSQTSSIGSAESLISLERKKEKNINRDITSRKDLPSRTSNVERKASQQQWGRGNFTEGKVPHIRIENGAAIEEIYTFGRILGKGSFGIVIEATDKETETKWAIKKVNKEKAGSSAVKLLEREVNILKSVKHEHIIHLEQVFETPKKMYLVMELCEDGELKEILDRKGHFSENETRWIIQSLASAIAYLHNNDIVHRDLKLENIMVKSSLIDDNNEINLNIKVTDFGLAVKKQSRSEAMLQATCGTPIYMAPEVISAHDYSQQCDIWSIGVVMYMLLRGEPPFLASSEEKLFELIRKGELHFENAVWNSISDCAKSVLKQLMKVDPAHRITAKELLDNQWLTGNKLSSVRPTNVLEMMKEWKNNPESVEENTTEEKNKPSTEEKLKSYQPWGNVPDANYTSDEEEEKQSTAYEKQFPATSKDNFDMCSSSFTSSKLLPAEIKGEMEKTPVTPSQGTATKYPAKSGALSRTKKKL
# Dyrk1A ADPGlo – inhibitors of rat Dyrk1A kinase. hit rate 0.43% among 310,000. Q63470. ADP-Glo luminescence, NFATc1 peptide. inhibition, % at 12.5 µM. AID 504441; in the data active = inhibition above about 50%;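 also: plate controls were vehicle with enzyme for no effect and no enzyme for full effect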
# Rin1-Abl PPI inh – human Rin1-Abl interaction inhibition; P00519+Q13671; TR-FRET Rin1/Abl binding, biochemical; inhibition, % at 7.35 µM; hit rate 0.4% among 360,000; AID 588664; in the data active = inhibition above about 5%, passing the limit was not always enough
# Arr AP2 block – blocks beta-arrestin peptide binding to AP2 adaptin | AID 504490 | FITC-arrestin peptide / GST-AP2 beads, flow cytometry; AP2 beta2 appendage carries R879A mutation | inhibition, % at 10 µM | hit rate 0.31% among 340,000;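 active = inhibition above a set limit, near 3 SD of compounds lacking own fluorescence, cut at about 54% in these data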;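 also: plate controls were DMSO wells for no effect and 5 µM unlabelled arrestin peptide for full effect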
#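 Test system: GST-tagged AP2 beta2-adaptin appendage (R879A) on 4 µm glutathione beads; also added: fluorescein-tagged arrestin peptide at 50 nM final; timing: 12 min plus 1 h, RT; signal: flow cytometry, FL1 (488/535 nm); read-out: percent drop in bead-associated FITC signal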
# GSK3B inh – blocks human GSK3beta kinase activity | P49841 | GST-GSK3beta kinase, ADP-Glo luminescence, 60 min; hits give low values | activity score (negative = inhibition), % at 10 µM | hit rate 0.038% among 300,000;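 active = more than half of replicate wells score below -50%, meaning over 50% inhibition versus plate controls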;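 also: 0% = median DMSO wells and -100% = median GW8510 positive control wells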
#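 Test system – GST-tagged human GSK3beta kinase, cell-free · Incubation – 60 min enzyme reaction, room temperature · Signal – ADP-Glo luminescence · Also added – peptide substrate and ATP at 25 µM · Controls – DMSO neutral wells and GW8510 at 20 µM as positive · Buffer or medium – Tris/MgCl2 kinase buffer · Measure – Luminescence-derived activity versus plate DMSO and GW8510 wells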
# GSK3A inh – blocks human GSK-3 alpha kinase | P49840 | ADP-Glo luminescence, 60 min | inhibition, % at 10 µM | hit rate 0.1% among 320,000;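 active = more than half of replicates show inhibition above 20%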;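 also: GST-tagged GSK-3 alpha with peptide substrate and 25 µM ATP; 0% = DMSO neutral wells and 100% = GW8510 positive control wells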
# Rin1 Abl conf – confirmation of inhibitors of human Rin1-Abl interaction; inhibition, % at 7.35 µM; TR-FRET Rin1-Abl binding, purified proteins; AID 602124; hit rate 49% among 1,300; shares compounds with Rin1-Abl PPI inh
# GFP quench-1 – quenches GFP fluorescence, counter-screen for Rin1-Abl inhibitors. shares compounds with Rin1-Abl PPI inh. inhibitors/quenchers counterscreen. inhibition, % at 6.75 µM. hit rate 8.5% among 1,300;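 also: ABL1-eGFP fusion protein alone without its partner RIN1-SBP; 0% = protein with vehicle and 100% = wells lacking protein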
# GFP quench DR – quenches GFP in dose response, Rin1-Abl counter-screen | shares compounds with Rin1-Abl PPI inh | GFP fluorescence interference/quenching counterscreen | IC50, µM | 230 tested, under 10 active | AID 602182; call rule not given here;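 also: ABL1-eGFP fusion protein alone without its RIN1 binding partner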
# GFP quench-2 – counter-screen for Rin1-Abl interaction inhibitors: GFP fluorescence quenching. shares compounds with Rin1-Abl PPI inh. GFP fluorescence quenching counterscreen, biochemical. IC50, µM. 25 tested, under 10 active. AID 602397; call rule not given here
# Numbers without * were called inactive; · = no result given. Only some compounds are listed: those with a hit (about 0.99% of all), similar ones and a draw of the others. Rule as the data show it, unless noted: active = inhibition above about 6.5%; inactive = the rest.
SMILES,STK33 kinase inh,Dyrk1A ADPGlo,Rin1-Abl PPI inh,Arr AP2 block,GSK3B inh,GSK3A inh,Rin1 Abl conf,GFP quench-1,others
O=C1Nc2cc(C(=O)NCCN3CCCCCC3)ccc2S/C1=C/c1ccccc1F,·,·,-3.3,·,·,·,·,·,
CC1CCCN(S(=O)(=O)c2ccc(C(=O)NC(C)c3ccccc3)cc2)C1 (configuration not stated),·,10.2,4.4,3.5,·,·,·,·,
O=C(O)CCCC(=O)OCCCCc1cccs1,-1.5,-6.2,-1.6,5.7,3.0,-1.7,·,·,
CC(=O)c1ccc(Nc2nc(C(N)C(C)C)cs2)cc1 (configuration not stated),·,·,-4.8,·,·,·,·,·,
COC(=O)C1C(=O)C=C(Nc2ccc(F)cc2)CC1c1ccc(OC)cc1 (configuration not stated),0.3,-2.5,6.4*,-0.8,-1.0,8.9,-2.5,0.2,
NS(=O)(=O)c1ccc(NC(=O)C2CCCN(S(=O)(=O)c3ccc(F)cc3)C2)cc1 (configuration not stated),0.3,5.3,18.3*,-7.5,2.7,-5.1,3.7,-5.0,
Cc1ccc(C(=O)Nc2ccc(O)cc2C(=O)O)cc1,1.9,3.9,11.1*,-2.9,-9.0,-0.6,12.7*,-0.1,
CCOc1ccc(NC(=O)C2CCN(S(C)(=O)=O)CC2)cc1,0.2,0.4,-1.3,-4.3,0.4,1.4,·,·,
COc1cccc(CSc2nnc(CSc3nc4nc(C)cc(C)n4n3)s2)c1,-1.2,-0.1,27.9*,-2.3,5.9,0.9,39.2*,0.1,GFP quench DR=>67.5;GFP quench-2=>67.5
Cc1cccc(C(=O)Nc2ccc(O)cc2C(=O)O)c1,0.1,-0.7,2.8,6.8,1.0,2.0,·,·,
COc1cccc(NC(=O)CN(C)C(=O)c2cc3c(s2)CCC3)c1,0.7,·,·,·,-6.2,-1.5,·,·,

# Screens deposited in PubChem BioAssay by several laboratories.
